Only some compounds are listed: those with a hit (about 3.6% of all), similar ones and a draw of the others.
Beta apoptosis = inhibitors of cytokine-induced beta cell apoptosis, primary screen, luminescence; INS-1E cytokine-induced death, ATP luminescence, 48 h; percent of positive-control rescue, neutral wells zero; protection from apoptosis, % (no concentration beside the values); 300,000 tested, 0.8% active; AID 435005, 2010;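 active = Every replicate reaches about 75%, or at least half do and their mean reaches it too, limit read from the data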;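 also: 0% = cytokine-treated negative control wells and 100% = positive control rescue; higher means more ATP so stronger rescue from cytokine killing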
CSC inhib = cancer stem cell viability inhibitors, primary screen, luminescence; cancer stem cell-like cells viability; inhibition, % at 7.5 µM; 300,000 tested, 1.1% active; in the data active = inhibition above about 75%; tested in HMLE shEcad cells
SKKanGAS inh = S. pyogenes SKKanGAS growth inhibitors in kanamycin, primary screen, streptokinase expression inhibitor project, SKKanGAS strain, BacTiter-Glo luminescence; 6 h; inhibition, % at 7.5 µM; 300,000 tested, 1.3% active;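 active = mean replicate score, as percent of positive control median, at least 50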;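 also: strain carries kanamycin resistance gene driven by streptokinase promoter and grows in 40 µg/ml kanamycin; loss of luminescence reflects streptokinase promoter inhibition or plain growth inhibition; 0% = median of DMSO wells and 100% = positive control at its reference dose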
PfHsp90 yeast 2 = growth inhibition of PfHsp90-expressing yeast, primary screen, antimalarial PfHsp90 inhibitor project, S. cerevisiae, BacTiter-Glo luminescence, single point, set 2. BacTiter-Glo ATP, 48 h; yeast lacking PDR1 and PDR3 efflux regulators. 310,000 tested, 0.32% active. inhibition, % at 9.4 µM;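 active = every replicate shows inhibition above about 80%, whatever the replicate mean, limit read from the data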;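 also: 0% = DMSO neutral controls and 100% = 20 µM radicicol positive controls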
HIF activator = HIF pathway transcriptional activators, primary screen, cell-based, U2OS HRE-luciferase, luminescence; U2OS HRE-luciferase reporter; normalized: DMSO 0%, desferrioxamine 100%; activation, % at 7.5 µM (by protocol); 300,000 tested, 0.32% active;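 active = mean activation of at least 10% of the iron chelator positive control signal, with at least half of replicates also reaching 10%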
T cruzi inh = inhibitors of intracellular T. cruzi growth, primary screen, luminescence, NIH3T3 host cells. T. cruzi beta-gal in NIH3T3, 90 h. AID 1885, 2009. inhibition, % (concentration not given with the values). 300,000 tested, 1.4% active;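 active = mean inhibition across valid replicates above about 55%, limit read from the data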;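 also: signal also drops with host cell toxicity which is not excluded here; 0% = plate median of DMSO wells and 100% = zero luminescence signal; higher percent means less beta-gal luminescence so fewer parasites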
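Test system: β-gal T. cruzi (Tulahuen C4) inside NIH/3T3 cells / Quantity: 5,000 cells/well / Measured by: luminescence from GalScreen with 0.05% NP40, read after 60 min / Medium: DMEM plus 2% FBS / Measure: parasite load inhibition, % / Reagent: Tulahuen C4 trypomastigotes, 5000/well / Schedule: co-culture of at least 90 h after 3 h attachment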
* = called active by the depositor.

What do the screens show for `CCC(C)c1ccccc1NC(=O)c1cc2cccc([N+](=O)[O-])c2[nH]1` (centres undefined)?
Beta apoptosis: -4.3; CSC inhib: 4.8; SKKanGAS inh: 24.8; HIF activator: 0.5; T cruzi inh: 65.2*

Results for CCC1(C(N)=O)CC2C=CC1C2 (centres undefined) ?
PfHsp90 yeast 2: -10.7

Results for O=C(c1ccc([N+](=O)[O-])cc1[N+](=O)[O-])N1CCc2ccccc21 ?
Beta apoptosis: 2.1; CSC inhib: 24.7; SKKanGAS inh: 5.4; PfHsp90 yeast 2: -19.6; HIF activator: -3.4; T cruzi inh: 58.3*

Results for O=C(Cn1cnc([N+](=O)[O-])c1)Nc1cc(Oc2ccc(Cl)cc2Cl)cc([N+](=O)[O-])c1 ?
Beta apoptosis: 17.2; CSC inhib: 72.5; SKKanGAS inh: 13.1; PfHsp90 yeast 2: 3.5; HIF activator: -0.5; T cruzi inh: 57.3*

What do the screens show for `CC(C)CN(Cc1cc(=O)oc2cc(-c3ccccc3)c(O)cc12)CC(C)C`?
Beta apoptosis: 41.8; CSC inhib: 109.4*; SKKanGAS inh: 76.4*; PfHsp90 yeast 2: -18.3; HIF activator: -0.6; T cruzi inh: 17.5

Results for Clc1nc(Nc2ccc(N3CCOCC3)cc2)c2ccccc2n1 ?
SKKanGAS inh: 1.3; PfHsp90 yeast 2: -17.2; HIF activator: 1.9; T cruzi inh: -20.9

Results for CCCOC(=O)c1ccc(Oc2cn[nH]c2-c2ccc(OC)cc2O)cc1 ?
Beta apoptosis: 0.6; CSC inhib: 103.7*; SKKanGAS inh: 59.1*; PfHsp90 yeast 2: 105.9*; HIF activator: 0.1; T cruzi inh: -21.6

What do the screens show for `N=c1c2c(n(Cc3ccccc3)c3c1CCC3)CCC2`?
Beta apoptosis: 35.7; CSC inhib: -3.9; SKKanGAS inh: 3.7; PfHsp90 yeast 2: -4.9; HIF activator: 1.1; T cruzi inh: 47.4

How did Nc1cc(Cl)nc(N/N=C/c2c(O)ccc3ccccc23)n1 do in these assays?
Beta apoptosis: 29.8; CSC inhib: 2.6; SKKanGAS inh: -12.4; PfHsp90 yeast 2: -2.9; HIF activator: 12.9*; T cruzi inh: 8.4

How did N#C/C(=C/c1ccc(CNC(=O)C(=O)Nc2cc(Cl)cc(Cl)c2)o1)C(=O)NCc1cccnc1 do in these assays?
Beta apoptosis: 9.1; CSC inhib: 51.9; SKKanGAS inh: 1.3; PfHsp90 yeast 2: 7.2; HIF activator: -2.2; T cruzi inh: -33.6

How did O=S1(=O)[C@H]2C[C@H](CO)O[C@@]2(CO)CN1Cc1ccc(-c2ccc(F)cc2)cc1 do in these assays?
PfHsp90 yeast 2: -0.2

What do the screens show for `Cc1cc(C)nc(SCc2ccc(C(=O)NNC(=O)Nc3cccc(Cl)c3)cc2)n1`?
Beta apoptosis: -3.9; CSC inhib: 110.6*; SKKanGAS inh: 9.3; PfHsp90 yeast 2: -8.5; HIF activator: -0.3; T cruzi inh: -7.3

How did CCCCCCSc1cccc(-c2nc3ccc(C)cn3c2NC2CCCCC2)c1 do in these assays?
Beta apoptosis: 1.2; CSC inhib: 59.8; SKKanGAS inh: 34.2; PfHsp90 yeast 2: 30.3; HIF activator: -4.0; T cruzi inh: 14.3

Results for CN(C)C(=O)CCc1ccc2c3c([nH]c2c1)[C@]1(C)[C@@H](C(=O)N2CCOCC2)C[C@H](CC(=O)NCc2cccc(C(F)(F)F)c2)C(=O)N1CC3 ?
PfHsp90 yeast 2: -28.2

What do the screens show for `O=C1CC2CCCN2C=C1I` (centres undefined)?
Beta apoptosis: -3.7; PfHsp90 yeast 2: 4.3

What do the screens show for `COCCn1c(=NC(=O)c2cc(-c3cccs3)nc3ccccc23)sc2cc(S(N)(=O)=O)ccc21`?
Beta apoptosis: 12.4; CSC inhib: 70.6; SKKanGAS inh: 36.5; PfHsp90 yeast 2: -7.3; HIF activator: 0.3; T cruzi inh: 67.0*

What do the screens show for `CC[C@@]1(C(=O)OC)N[C@H](CN(C)S(=O)(=O)c2ccc(OC)cc2)[C@@H]2C(=O)N(C)C(=O)[C@@H]21`?
Beta apoptosis: -2.4; PfHsp90 yeast 2: 18.6

How did O=C(COc1ccc(Cl)cc1)NCc1n[nH]c(=O)c2ccccc12 do in these assays?
CSC inhib: -12.7; SKKanGAS inh: -15.4; HIF activator: -0.2; T cruzi inh: -5.9

How did CCN1CCN(c2cc(C(C)(C)C)nc3c(-c4ccccc4)c(C)nn23)CC1 do in these assays?
Beta apoptosis: 64.2; CSC inhib: 139.8*; SKKanGAS inh: 2.8; PfHsp90 yeast 2: 1.8; HIF activator: -0.8; T cruzi inh: 49.8

What do the screens show for `O=C(/C=C/c1ccc(F)cc1)NC(=S)NNC(=O)[C@H]1C[C@@H]1c1ccccc1`?
Beta apoptosis: 6.9; CSC inhib: -5.3; SKKanGAS inh: 84.8*; PfHsp90 yeast 2: -10.6; HIF activator: 0.3; T cruzi inh: -42.0

How did Cc1ccc(-n2ncc3c2CCCC3NC(=O)c2ocnc2C)cc1C (centres undefined) do in these assays?
Beta apoptosis: 79.9*; CSC inhib: 3.8; SKKanGAS inh: 2.0; PfHsp90 yeast 2: -13.3; HIF activator: 0.1; T cruzi inh: -91.4

What do the screens show for `CC(=O)Oc1ccc(-c2ccc(C(=O)Nc3cccc(S(=O)(=O)N4CCOCC4)c3)cc2)cc1`?
Beta apoptosis: 5.1; CSC inhib: 93.4*; SKKanGAS inh: 28.8; PfHsp90 yeast 2: -7.2; HIF activator: -0.4; T cruzi inh: 40.5

How did COc1ccc(OC)c(C=NNC(=O)c2ccc(NS(=O)(=O)c3cccs3)cc2)c1 do in these assays?
Beta apoptosis: 1.3; CSC inhib: -10.4

What do the screens show for `O=C(N/N=C/c1ccc(Br)s1)c1ccc([N+](=O)[O-])cc1`?
Beta apoptosis: 11.8; CSC inhib: 25.9; SKKanGAS inh: 3.0; HIF activator: -0.1; T cruzi inh: 75.6*

What do the screens show for `O=S(=O)(c1c(F)cccc1F)N(CCc1ccc(F)cc1)C[C@@H](O)COCc1ccccc1`?
PfHsp90 yeast 2: 119.6*

How did CNC(=S)N(CCc1c(C)[nH]c2ccccc12)Cc1cccnc1 do in these assays?
Beta apoptosis: -0.8; CSC inhib: 18.7; SKKanGAS inh: -12.0; PfHsp90 yeast 2: 24.5; HIF activator: 1.5; T cruzi inh: -5.6
